Experimental data taken from ChEMBL document CHEMBL1123566, “Synthesis and cardiac electrophysiological activity of 2- and 3-[(substituted phenyl)alkyl]quinuclidines. Structure-activity relationships” (1987).
Where “and” joins values, the source holds several entries; their conditions need not be identical. Identical values can stand only once.

Columns and labels:
Canis familiaris [1] = organism: Canis familiaris; test: (§1) In vitro electrophysiological evaluation in canine cardiac occurred is 100 uM.; assay type: functional; settings: Canis lupus familiaris; Heart
Canis familiaris [2] = organism: Canis familiaris; test: In vitro electrophysiological activity in canine cardiac occurred is 30 uM.; assay type: functional, Canis lupus familiaris, Heart
Canis familiaris [3] = organism: Canis familiaris; test: In vitro electrophysiological activity in canine cardiac occurred is 50 uM.; assay type: functional, Canis lupus familiaris, Heart
Canis familiaris [4] = organism: Canis familiaris; test: In vitro electrophysiological evaluation in canine cardiac Purkinje fibres reported as % change for action potential duration at a concentration of 10 uM; assay type: functional, Canis lupus familiaris, Purkinje fiber
Outline: (§2)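 Canine cardiac Purkinje fibres, intracellular microelectrode recording, paced at a basic cycle length of 1 s. APD95 and Vmax read simultaneously. Compound: 10 mM stock in deionized water, diluted into Tyrode's solution, tested over the stated concentration range. Each fibre used once as its own control. Result is % change from control, given at 10 µM or as the maximum with its concentration. M = <10% decrease or an increase in Vmax.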

Canis familiaris [5] = test: Mean arterial blood pressure was determined by intraduodenal administration of two dosages of 30 mg/kg (high dose)of compound in anesthetized dogs. Value was reported for experiment 1; assay type: functional, Canis lupus familiaris
Outline: (§3)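 Anesthetized dogs, usually given two intraduodenal doses, with the second dose cumulative (low/high). Left ventricular FRP and CT were determined at 15, 30 and 45 min after dosing. HR and BP were measured during nonpacing intervals. Values are % change from control at low/high dose, for individual animals. The vehicle-stability set used 5% dextrose in water/tragacanth (n = 8).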

Canis familiaris [6] = organism: Canis familiaris; test: In vitro electrophysiological evaluation in canine cardiac occurred is 30 uM.; assay type: functional; settings: Canis lupus familiaris; Heart
Canis familiaris [7] = test: Left ventricular refractory period was determined by intraduodenal administration of two dosages of 10 mg/kg (low dose) of compound in anesthetized dogs. Value was reported for experiment 1; assay type: functional, Canis lupus familiaris, Cardiac ventricle; outline: as §3
Canis familiaris [8] = organism: Canis familiaris; test: In vitro electrophysiological evaluation in canine cardiac Purkinje fibres reported as % change for action potential duration at 10 uM at 5-50 uM concentration range; assay type: functional, Canis lupus familiaris, Purkinje fiber
Outline: (§4)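 Canine cardiac Purkinje fibers, intracellular recording, paced at a basic cycle length of 1 s. APD95 and Vmax are recorded together across cumulative concentrations. Compound is a 10 mM aqueous stock diluted into Tyrode's solution. Each fiber is used once as its own control. Readouts are percent change from control at 10 μM, and the maximum change with the concentration where it occurred.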

Canis familiaris [9] = organism: Canis familiaris; test: In vitro electrophysiological evaluation in canine cardiac Purkinje fibres reported as % change for action potential duration at 10 uM at 0.1-30 uM concentration range; assay type: functional, Canis lupus familiaris, Purkinje fiber; outline: as §2
Canis familiaris [10] = organism: Canis familiaris; test: In vitro electrophysiological evaluation in canine cardiac ventricular muscle reported as % change for the functional refractory period (FRP) at 10 uM at concentration range of 0.1-100 uM; set-up: species or system Canis lupus familiaris, Muscle tissue
Outline: (§5)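 Canine right ventricle and papillary muscle strips in oxygenated Tyrode's solution, fitted with stimulating and recording electrodes. The extra-stimulus conduction-interval method was adapted for in vitro use. FRP and CT were read from a conduction-interval curve before and after various compound concentrations, and expressed as percent change from control. Compounds were taken from 10 mM deionized-water stock into Tyrode's. Each strip was used once as its own control.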

Canis familiaris [11] = organism: Canis familiaris; test: In vitro electrophysiological evaluation in canine cardiac Purkinje fibres reported as percent change Vmax at 10 uM at concentration range of 5-50 uM; assay type: functional; settings: Canis lupus familiaris, Purkinje fiber; outline: as §4
Canis familiaris [12] = test: Mean arterial blood pressure was determined by intraduodenal administration of two dosages of 10 mg/kg (low dose) of compound in anesthetized dogs. Value was reported for experiment 2; assay type: functional, Canis lupus familiaris; outline: as §3
Canis familiaris [13] = organism: Canis familiaris; test: In vitro electrophysiological evaluation in canine cardiac ventricular muscle reported as % change for conduction time(CT) at 10 uM at 0.1-100 uM concentration range; assay type: functional, Canis lupus familiaris, Muscle tissue
Outline: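 Canine right ventricular/papillary muscle strips in oxygenated Tyrode's, extracellular extra-stimulus conduction-interval method. FRP and CT are read from conduction-interval curves before and during rising concentrations. Compound is a 10 mM aqueous stock diluted into Tyrode's. Each strip is used once as its own control. Readouts are percent change from control at 10 μM, plus the maximum change with its concentration.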

Canis familiaris [14] = organism: Canis familiaris; test: In vitro electrophysiological evaluation in canine cardiac ventricular muscle reported as maximum % change for functional refractory period (FRP) at 0.1-100 uM concentration range; concentration at which it occurred is 10 uM.; set-up: species or system Canis lupus familiaris, Muscle tissue; outline: as §5
Canis familiaris [15] = test: Left ventricular refractory period was determined by intraduodenal administration of two dosages of 10 mg/kg (low dose) of compound in anesthetized dogs. Value was reported for experiment 2; assay type: functional, Canis lupus familiaris, Cardiac ventricle; outline: as §3
Canis familiaris [16] = organism: Canis familiaris; test: In vitro electrophysiological evaluation in canine cardiac Purkinje fibres reported as percent change Vmax at 10 uM at concentration range of 0.1-100 uM; assay type: functional; settings: Canis lupus familiaris, Purkinje fiber; outline: as §4
Canis familiaris [17] = test: Conduction time was determined by intraduodenal administration of two dosages of 30 mg/kg (high dose)of compound in anesthetized dogs. Value was reported for experiment 1; assay type: functional, Canis lupus familiaris
Outline: (§6)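 Anesthetized dogs given the compound intraduodenally, generally as two doses with the second a cumulative total (low/high). FRP and CT measured at 15, 30 and 45 min after dosing. HR and BP taken during nonpacing intervals. Values are percent change from control per animal. Activity criterion is FRP or CT prolonged ≥12%. Vehicle: 5% dextrose in water/tragacanth.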

Canis familiaris [18] = test: Heart rate was determined by intraduodenal administration of two dosages of 10 mg/kg (low dose) of compound in anesthetized dogs. Value was reported for experiment 2; assay type: functional, Canis lupus familiaris; outline: as §6
Canis familiaris [19] = organism: Canis familiaris; test: In vitro electrophysiological activity in canine cardiac occurred is 100 uM.; assay type: functional, Canis lupus familiaris, Heart
Canis familiaris [20] = test: Mean arterial blood pressure was determined by intraduodenal administration of two dosages of 10 mg/kg (low dose) of compound in anesthetized dogs. Value was reported for experiment 1; assay type: functional, Canis lupus familiaris; outline: as §3
Canis familiaris [21] = test: Conduction time was determined by intraduodenal administration of two dosages of 30 mg/kg (high dose) of compound in anesthetized dogs. Value was reported for experiment 2; assay type: functional, Canis lupus familiaris; outline: as §6
Canis familiaris [22] = test: Heart rate was determined by intraduodenal administration of two dosages of 10 mg/kg (low dose) of compound in anesthetized dogs. Value was reported for experiment 1; assay type: functional, Canis lupus familiaris; outline: as §6
Canis familiaris [23] = test: Conduction time was determined by intraduodenal administration of two dosages of 10 mg/kg (low dose) of compound in anesthetized dogs. Value was reported for experiment 1; assay type: functional, Canis lupus familiaris; outline: as §6
Canis familiaris [24] = test: Left ventricular refractory period was determined by intraduodenal administration of two dosages of 30 mg/kg (high dose)of compound in anesthetized dogs. Value was reported for experiment 2; assay type: functional, Canis lupus familiaris, Cardiac ventricle; outline: as §3
Canis familiaris [25] = test: Conduction time was determined by intraduodenal administration of two dosages of 10 mg/kg (low dose) of compound in anesthetized dogs. Value was reported for experiment 2; assay type: functional, Canis lupus familiaris
Outline: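 Anesthetized dogs; compound given intraduodenally, generally as two doses, the second a cumulative (high) dose. LV functional refractory period and conduction time measured 15, 30 and 45 min after dosing; heart rate and blood pressure measured during nonpacing intervals. Values are % change from control, given per individual animal. Active if FRP or CT prolonged by ≥12%.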

Canis familiaris [26] = test: Heart rate was determined by intraduodenal administration of two dosages of 30 mg/kg (high dose)of compound in anesthetized dogs. Value was reported for experiment 1; assay type: functional, Canis lupus familiaris; outline: as §6
Canis familiaris [27] = organism: Canis familiaris; test: as §1; assay type: functional, organism-based; settings: Canis lupus familiaris; Heart
Canis familiaris [28] = organism: Canis familiaris; test: In vitro electrophysiological evaluation in canine cardiac Purkinje fibres reported as percent change Vmax at 10 uM at concentration range of 0.1-30 uM; assay type: functional; settings: Canis lupus familiaris, Purkinje fiber; outline: as §2
Canis familiaris [29] = test: Mean arterial blood pressure was determined by intraduodenal administration of two dosages of 30 mg/kg(high dose) of compound in anesthetized dogs. Value was reported for experiment 2; assay type: functional, Canis lupus familiaris; outline: as §3
Canis familiaris [30] = organism: Canis familiaris; test: In vitro electrophysiological evaluation in canine cardiac ventricular muscle reported as maximum % change for functional refractory period (FRP) at 0.1-100 uM concentration range; concentration at which it occurred is 100 uM.; set-up: species or system Canis lupus familiaris, Muscle tissue; outline: as §5
Canis familiaris [31] = test: Left ventricular refractory period was determined by intraduodenal administration of two dosages(high dose) of 30 mg/kg of compound in anesthetized dogs. Value was reported for experiment 1; assay type: functional, Canis lupus familiaris, Cardiac ventricle; outline: as §3
Canis familiaris [32] = test: Heart rate was determined by intraduodenal administration of two dosages of 30 mg/kg (high dose) of compound in anesthetized dogs. Value was reported for experiment 2; assay type: functional, Canis lupus familiaris; outline: as §6
Canis familiaris [33] = organism: Canis familiaris; test: In vitro electrophysiological evaluation in canine cardiac Purkinje fibres reported as % change for action potential duration at 10 uM at 1-100 uM concentration range; assay type: functional, Canis lupus familiaris, Purkinje fiber; outline: as §2
Canis familiaris [34] = organism: Canis familiaris; test: In vitro electrophysiological evaluation in canine cardiac Purkinje fibres reported as maximum percent change Vmax concentration range of 0.1-100 uM; Minimal (<10% decrease or increase in V max).; assay type: functional; settings: Canis lupus familiaris; Purkinje fiber; outline: as §2
Canis familiaris [35] = organism: Canis familiaris; test: In vitro electrophysiological evaluation in canine cardiac ventricular muscle reported as maximum % change for conduction time(CT) at 0.1-100 uM concentration range; concentration at which it occurred is 100 uM.; assay type: functional, Canis lupus familiaris, Muscle tissue
Canis familiaris [36] = organism: Canis familiaris; test: In vitro electrophysiological evaluation in canine cardiac Purkinje fibres reported as percent change Vmax at 10 uM at concentration range of 1-100 uM; assay type: functional; settings: Canis lupus familiaris, Purkinje fiber; outline: as §2
Canis familiaris [37] = organism: Canis familiaris; test: (§7) In vitro electrophysiological activity in canine cardiac occurred is 100 uM; assay type: functional, Canis lupus familiaris, Heart
Canis familiaris [38] = organism: Canis familiaris; test: as §7; assay type: functional, Canis lupus familiaris, Heart; remark: listed apart in the source
Canis familiaris [39] = organism: Canis familiaris; test: In vitro electrophysiological evaluation in canine cardiac occurred is 100 uM; assay type: functional; settings: Canis lupus familiaris; Heart
Canis familiaris [40] = organism: Canis familiaris; test: In vitro electrophysiological evaluation in canine cardiac Purkinje fibres reported as percent change Vmax at 10 uM at concentration range of 0.1-100 uM; Minimal (<10% decrease or increase in V max).; assay type: functional, organism-based; settings: Canis lupus familiaris, Purkinje fiber; outline: as §2

Which results are given for `C=C[C@H]1CN2CC[C@H]1C[C@@H]2[C@@H](O)c1ccnc2ccc(OC)cc12` [QUINIDINE]?
Vmax (Canis familiaris [1]): -40%; APD95 (Canis familiaris [2]): -39%; APD95 (Canis familiaris [3]): -19%; APD95 (Canis familiaris [4]): -9%; Mean blood pressure (Canis familiaris [5]): -4%; Vmax (Canis familiaris [6]): -19%; LV FRP (Canis familiaris [7]): 13%; APD95 (Canis familiaris [8]): -9%; APD95 (Canis familiaris [9]): -21%; FRP (Canis familiaris [10]): 21% [middle of 4 runs]; Vmax (Canis familiaris [11]): -11%; Mean blood pressure (Canis familiaris [12]): -7%; CT (Canis familiaris [13]): 17% and 11% and <10%; FRP (Canis familiaris [14]): 22%; LV FRP (Canis familiaris [15]): 16%; Vmax (Canis familiaris [16]): -10%; CT (Canis familiaris [17]): 51%; HR (Canis familiaris [18]): -18%; APD95 (Canis familiaris [19]): -24%; Mean blood pressure (Canis familiaris [20]): 2%; CT (Canis familiaris [21]): 38%; HR (Canis familiaris [22]): -22%; CT (Canis familiaris [23]): 7%; LV FRP (Canis familiaris [24]): 28%; CT (Canis familiaris [25]): 10%; HR (Canis familiaris [26]): -42%; Vmax (Canis familiaris [27]): -53%; Vmax (Canis familiaris [28]): < 10%; Mean blood pressure (Canis familiaris [29]): 15%; FRP (Canis familiaris [30]): 27% and 24% and 46%; LV FRP (Canis familiaris [31]): 20%; HR (Canis familiaris [32]): -39%

Which results are given for `Cl.O=C(CCC1C(=O)C2CCN1CC2)c1ccccc1` (stereo not drawn)?
APD95 (Canis familiaris [33]): -1%; Vmax (Canis familiaris [34]): < 10%; APD95 (Canis familiaris [4]): -3%; CT (Canis familiaris [35]): 17%; FRP (Canis familiaris [10]): 12%; Vmax (Canis familiaris [36]): -36%; FRP (Canis familiaris [14]): 12%; APD95 (Canis familiaris [37]): -14%; APD95 (Canis familiaris [38]): -16%; Vmax (Canis familiaris [39]): -52%; Vmax (Canis familiaris [40]): < 10%
